In ChEMBL document CHEMBL4689842, “EUbOPEN Chemogenomics Library wave 1” (2021):
Where “and” joins values, the source holds several entries; their conditions need not be identical. Equal entries are not always repeated.

Legend:
Type in all cases: toxicity, cell-based
U2OS [1] = test: Incucyte cell viability with U2OS; conditions: human, 10 µM, compound concentration 10 uM; further: filed as whole numbers so only -1 and 0 and 1 occur
U2OS [2] = test: Multiplex assay against U2OS; conditions: human, 1 µM, compound concentration 1 uM
Procedure, shortened: (§1)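 Phenotypes for tubulin, mitochondrial mass and membrane permeability are expressed as per cents of healthy-nucleus cells. Cells were stained live at seeding with Hoechst33342, BioTracker Green Microtubule Cytoskeleton Dye, MitoTracker Red and Annexin V Alexa Fluor 680, then imaged after compound addition on a CQ1 microscope at 37°C and 5% CO2. Machine-learning gating in CellPathfinder separated Hoechst high-intensity objects from normal cells, divided normal cells by nuclear state (healthy, pyknosed, fragmented) and divided pyknosed cells into mitotic or apoptotic.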

HEK-293T = test: Incucyte cell viability with HEK293T; conditions: human, 10 µM, compound concentration 10 uM; further: filed as whole numbers so only -1 and 0 and 1 occur
Fibroblast [3] = test: Multiplex assay against human fibroblast; conditions: 1 µM, compound concentration 1 uM; procedure, shortened: as §1
Fibroblast [4] = test: Incucyte cell viability with human fibroblast; conditions: 10 µM, compound concentration 10 uM; further: filed as whole numbers so only -1 and 0 and 1 occur
[5] = 6 h, replicate number 1, timepoint 6 hours
[6] = 12 h, replicate number 1, timepoint 12 hours
[7] = 18 h, replicate number 1, timepoint 18 hours
[8] = 24 h, replicate number 1, timepoint 24 hours

## CS(=O)(=O)N1CCN(Cc2cc3nc(-c4cccc5[nH]ncc45)nc(N4CCOCC4)c3s2)CC1 [PICTILISIB]
U2OS [1]; 0 h, replicate number 1, timepoint 0 hours
  Growth Rate: 0
U2OS [1]; [5]
  Growth Rate: 0
U2OS [1]; [6]
  Growth Rate: 0
U2OS [1]; [7]
  Growth Rate: 0
U2OS [1]; [8]
  Growth Rate: 0
U2OS [2]; 12 h, replicate 1
  Population Apoptotic (%): 69% and 53%
  Population Fragmented Nuclei (%): 22% and 12%
  Population Healthy Nuclei (%): 35% and 77%
  Population Hoechst High Intensity Objects (%): 4%
  Population Membrane Permeable-Phenotype (%): 47% and 40%
  Population Mitotic Cells (%): 30% and 46%
  Population Normal (%): 95% and 96%
  Population Tubulin-Different-Phenotype (%): 100% and 49%
  Total Cell Count: 150 and 194
U2OS [2]; 12 h, replicate 2
  Population Apoptotic (%): 74% and 45%
  Population Fragmented Nuclei (%): 13%
  Population Healthy Nuclei (%): 26% and 78%
  Population Hoechst High Intensity Objects (%): 24% and 14%
  Population Membrane Permeable-Phenotype (%): 55% and 27%
  Population Mitotic Cells (%): 25% and 54%
  Population Normal (%): 75% and 86%
  Total Cell Count: 91
U2OS [2]; 24 h, replicate 1
  Population Apoptotic (%): 91% and 73%
  Population Fragmented Nuclei (%): 16% and 11%
  Population Membrane Permeable-Phenotype (%): 84% and 29%
  Population Normal (%): 77% and 97%
  Total Cell Count: 190 and 175
U2OS [2]; 24 h, replicate 2
  Population Apoptotic (%): 94% and 86%
  Population Fragmented Nuclei (%): 21% and 13%
  Population Healthy Nuclei (%): 28% and 75%
  Population Hoechst High Intensity Objects (%): 23% and 10%
  Population Mitotic Cells (%): 5% and 13%
  Population Normal (%): 76% and 89%
  Total Cell Count: 159 and 98
HEK-293T; [5]
  Growth Rate: 0
HEK-293T; [6]
  Growth Rate: 0
HEK-293T; [7]
  Growth Rate: 0
HEK-293T; [8]
  Growth Rate: 0
Fibroblast [3]; 12 h, replicate 1
  Population Apoptotic (%): 64% and 41%
  Population Fragmented Nuclei (%): 35% and 14%
  Population Healthy Nuclei (%): 45% and 47%
  Population Membrane Permeable-Phenotype (%): 5% and 11%
  Population Mitochondria Different-Phenotype (%): 11% and 25%
  Population Mitotic Cells (%): 35% and 58%
  Population Normal (%): 83% and 50%
  Population Pyknosed Nuclei (%): 18% and 37%
  Total Cell Count: 234 and 214
Fibroblast [3]; 12 h, replicate 2
  Population Apoptotic (%): 80% and 35%
  Population Fragmented Nuclei (%): 72% and 48%
  Population Healthy Nuclei (%): 18% and 22%
  Population Hoechst High Intensity Objects (%): 38% and 35%
  Population Membrane Permeable-Phenotype (%): 18% and 9%
  Population Normal (%): 61% and 64%
  Total Cell Count: 94 and 76
Fibroblast [3]; 24 h, replicate 1
  Population Apoptotic (%): 65% and 68%
  Population Fragmented Nuclei (%): 38% and 24%
  Population Healthy Nuclei (%): 49% and 38%
  Population Hoechst High Intensity Objects (%): 21% and 44%
  Population Membrane Permeable-Phenotype (%): 4% and 2%
  Population Mitotic Cells (%): 34% and 31%
  Population Normal (%): 78% and 55%
  Total Cell Count: 258 and 181
Fibroblast [3]; 24 h, replicate 2
  Population Apoptotic (%): 80% and 73%
  Population Fragmented Nuclei (%): 63% and 56%
  Population Healthy Nuclei (%): 25% and 9%
  Population Hoechst High Intensity Objects (%): 36% and 43%
  Population Mitotic Cells (%): 20% and 26%
  Population Normal (%): 63% and 56%
  Population Tubulin-Different-Phenotype (%): 27% and 50%
  Total Cell Count: 69 and 78
Fibroblast [4]; 0 h, replicate number 2, timepoint 0 hours
  Growth Rate: 1
Fibroblast [4]; [5]
  Growth Rate: 0
Fibroblast [4]; [6]
  Growth Rate: 0
Fibroblast [4]; [7]
  Growth Rate: 0
Fibroblast [4]; [8]
  Growth Rate: 0
